In ChEMBL document CHEMBL1142610, “Phenanthroquinolizidine alkaloids from the roots of Boehmeria pannosa potently inhibit hypoxia-inducible factor-1 in AGS human gastric cancer cells” (J Nat Prod, 2006) one finds IC50 and Activity data, which are given here for three compounds.

Experiment [1] is described as follows: Inhibition of hypoxia-induced HIF1 activation. The method, boiled down: (§1)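 AGS cells transiently cotransfected with pGL3-HRE-Luc (six HRE copies from human VEGF gene) plus pRL-CMV, plated 4 × 10^4 cells/well, grown 48 h. Then treated with graded concentrations and held 16 h in hypoxia (1% O2, 94% N2, 5% CO2). Dual-luciferase read-out, firefly normalized to renilla. 17-DMAG positive control. At least three independent experiments.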

The subject of experiment [2] is AGS. The experiment in a line: Inhibition of hypoxia-induced VEGF expression in human AGS cells after 16 hrs by RT-PCR analysis. It counts as functional, cell-based. The method, boiled down: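 AGS cells at 1.5 × 10^5 cells/cm2 pretreated 1 h with graded concentrations, then 16 h hypoxia (1% O2). Total RNA isolated and VEGF transcript detected by RT-PCR: 25 cycles (94 °C 30 s, 58 °C 30 s, 72 °C 1 min). Products run on 2% agarose with ethidium bromide staining. At least three experiments.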

The target in experiment [3] is Aryl hydrocarbon receptor nuclear translocator (Homo sapiens) (UniProt P27540). The experiment in a line: Inhibition of hypoxia-induced HIF1beta protein accumulation in human AGS cells after 12 hrs by Western blot. It counts as cell-based. The method, boiled down: (§2)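 AGS cells plated at 1.5 × 10^5 cells/cm2 and left overnight at 37 °C. Pretreated 1 h with graded concentrations, then 12 h hypoxia (1% O2, 94% N2, 5% CO2, 37 °C). Total lysates (50 µg) run on 6% SDS-PAGE. Blotted with monoclonal anti-HIF-1α or anti-HIF-1β, ECL detection. TOPO I served as loading control. At least three experiments.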

Experiment [4] deals with Hypoxia-inducible factor 1-alpha (Homo sapiens) (UniProt Q16665). The experiment in a line: Inhibition of hypoxia-induced HIF1alpha protein accumulation in human AGS cells after 12 hrs by Western blot. It counts as cell-based. In outline: as §2
Background: In western blotting, separated proteins are transferred to a membrane and probed.

The target in experiment [5] is T1, Hypoxia inducible factors; HIF-1-alpha, HIF-2-alpha (Homo sapiens, UniProt Q16665+Q99814). The experiment in a line: Inhibition of hypoxia-induced HIF1 activation in human AGS cells at 100 nM after 16 hrs by pGL3-HRE-luciferase reporter gene assay. The experiment is classed as cell-based. The method, boiled down:
as §1
(Reporter assays use an easily measured gene product as a stand-in for the process of interest.)

Experiment [6] deals with T1, Hypoxia inducible factors; HIF-1-alpha, HIF-2-alpha. Nature of the experiment: Inhibition of hypoxia-induced HIF1 activation in human AGS cells after 16 hrs by pGL3-HRE-luciferase reporter gene assay. The experiment is classed as cell-based. The method, boiled down: as §1
Experiment [7] has the same target. The experiment in a line: Inhibition of hypoxia-induced HIF1 activation in human AGS cells at 300 nM after 16 hrs by pGL3-HRE-luciferase reporter gene assay. The experiment is classed as cell-based. The method, boiled down: as §1

The source made the active and inactive calls. No cut-off for these calls is given here.

Chain of Hypoxia-inducible factor 1-alpha (Homo sapiens) (Q16665 whole entry, looked up): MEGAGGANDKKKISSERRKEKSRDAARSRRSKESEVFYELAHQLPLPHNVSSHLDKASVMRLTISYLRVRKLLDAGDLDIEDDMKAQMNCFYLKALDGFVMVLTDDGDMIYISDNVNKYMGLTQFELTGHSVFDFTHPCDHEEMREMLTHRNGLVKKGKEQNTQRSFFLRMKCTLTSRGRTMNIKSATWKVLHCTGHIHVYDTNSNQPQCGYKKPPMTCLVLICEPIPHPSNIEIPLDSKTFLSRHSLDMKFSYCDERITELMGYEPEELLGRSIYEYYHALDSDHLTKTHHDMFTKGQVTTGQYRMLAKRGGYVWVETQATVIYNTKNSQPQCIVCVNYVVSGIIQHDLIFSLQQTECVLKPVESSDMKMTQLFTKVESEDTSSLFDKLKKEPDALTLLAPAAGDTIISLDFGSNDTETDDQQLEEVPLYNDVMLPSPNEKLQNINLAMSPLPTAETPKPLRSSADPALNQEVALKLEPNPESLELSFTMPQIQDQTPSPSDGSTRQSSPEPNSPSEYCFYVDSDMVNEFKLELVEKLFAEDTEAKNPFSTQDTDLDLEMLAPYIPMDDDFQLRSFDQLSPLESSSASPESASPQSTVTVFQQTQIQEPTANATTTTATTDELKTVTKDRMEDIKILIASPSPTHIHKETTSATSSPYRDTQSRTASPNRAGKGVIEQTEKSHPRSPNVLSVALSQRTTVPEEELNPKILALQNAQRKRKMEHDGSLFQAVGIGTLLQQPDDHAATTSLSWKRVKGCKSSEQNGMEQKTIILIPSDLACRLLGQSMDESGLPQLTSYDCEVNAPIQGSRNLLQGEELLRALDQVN
Chain of Aryl hydrocarbon receptor nuclear translocator (Homo sapiens) (P27540 whole entry): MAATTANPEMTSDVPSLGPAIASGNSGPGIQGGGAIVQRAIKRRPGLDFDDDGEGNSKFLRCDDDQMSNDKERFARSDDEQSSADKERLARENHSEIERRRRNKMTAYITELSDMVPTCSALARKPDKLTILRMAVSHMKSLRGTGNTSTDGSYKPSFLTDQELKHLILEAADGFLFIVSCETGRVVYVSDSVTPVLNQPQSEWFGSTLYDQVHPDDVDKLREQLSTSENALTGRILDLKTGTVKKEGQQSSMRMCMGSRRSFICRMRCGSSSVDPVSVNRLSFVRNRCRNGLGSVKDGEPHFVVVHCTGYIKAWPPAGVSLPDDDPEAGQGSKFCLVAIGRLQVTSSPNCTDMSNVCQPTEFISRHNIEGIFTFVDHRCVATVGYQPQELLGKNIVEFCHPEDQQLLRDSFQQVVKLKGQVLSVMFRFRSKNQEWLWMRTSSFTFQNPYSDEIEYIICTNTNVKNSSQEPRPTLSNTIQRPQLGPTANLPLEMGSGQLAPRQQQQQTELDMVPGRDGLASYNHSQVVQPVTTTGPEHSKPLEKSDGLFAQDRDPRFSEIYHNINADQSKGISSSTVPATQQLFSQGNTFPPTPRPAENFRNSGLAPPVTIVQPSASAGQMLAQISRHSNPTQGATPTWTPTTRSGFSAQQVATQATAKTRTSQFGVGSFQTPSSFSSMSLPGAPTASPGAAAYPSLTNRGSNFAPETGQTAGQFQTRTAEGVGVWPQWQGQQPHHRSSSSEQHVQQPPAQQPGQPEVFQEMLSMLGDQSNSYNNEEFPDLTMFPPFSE

One may read the IC50 as the concentration that gives 50% inhibition. In experiment [1], `COc1ccc([C@@H](O)[C@@H](C)Oc2ccc([C@H]3O[C@H](c4ccc(O[C@H](C)[C@H](O)c5ccc6c(c5)OCO6)c(OC)c4)[C@H](C)[C@H]3C)cc2OC)cc1OC` [MANASSANTIN B] gave an IC50 of 3 nM.

As for `COc1ccc2c3c(c4cc(OC)c(OC)cc4c2c1)C[C@H]1CCCCN1C3` [CRYPTOPLEURINE], the Activity result in experiment [2] and in experiment [4] was “Dose-dependent effect” each time. In addition, the outcome in experiment [3] was inactive. For the same compound, in experiment [5], the outcome was Active. The same compound gave an IC50 in experiment [6] of 8.7 nM.

For `COc1ccc2c3c(c4cc(OC)c(OC)cc4c2c1)[C@@H](O)[C@H]1CCCCN1C3`, the outcome in experiment [7] was Active. Besides, the outcome in experiment [3] was inactive. For the same compound, the Activity entry in experiment [4] is “Dose-dependent effect”. In experiment [6], this compound came in with an IC50 of 48.1 nM.
